Results taken from PubChem BioAssay AID504513 (The Scripps Research Institute Molecular Screening Center, 2011).
The source made the active and inactive calls.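 How the source made its calls: active means PAFAH2 inhibition at least 50% at 0.2 µM with under 50% on each related off-target enzyme; inactive means the rest, including PAFAH2 hits that also hit off-targets.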

Assays:
Assay in all cases: PAFAH2 inhibition and serine hydrolase selectivity, late-stage follow-up, cell lysate, fluorescence, gel-based ABPP, BW5147 T-cell proteome, powder samples (AID 504513);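 further: 0% = DMSO-only band intensity and 100% = blank gel background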
ABHD11 = settings: BW5147 mouse T-cell proteome, FP-Rh gel ABPP, stronger effect = higher value
Procedure, shortened: (§1)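 Assay system: murine BW5147 T-cell soluble lysate, PAFAH2 and anti-target serine hydrolases / Quantity: 1 mg/mL soluble protein / Schedule: 30 min compound, 30 min probe at 25 °C / Also added: FP-Rh probe at 2 µM / Controls: DMSO high, gel background low / Signal: in-gel fluorescence of probe-labelled bands, integrated optical density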

APEH = settings: BW5147 mouse T-cell proteome, FP-Rh gel ABPP, stronger effect = higher value
Procedure, shortened: as §1

ESD = settings: BW5147 mouse T-cell proteome, FP-Rh gel ABPP, stronger effect = higher value
Procedure, shortened: as §1

LYPLA1 = settings: BW5147 mouse T-cell proteome, FP-Rh gel ABPP, stronger effect = higher value
Procedure, shortened: as §1

[1] = biological target: Platelet-activating factor acetylhydrolase 2, cytoplasmic (Mus musculus) (UniProt Q8VDG7); settings: FP-Rh gel ABPP, stronger effect = higher value
Chain of Platelet-activating factor acetylhydrolase 2, cytoplasmic (Mus musculus) (Q8VDG7 whole entry, looked up): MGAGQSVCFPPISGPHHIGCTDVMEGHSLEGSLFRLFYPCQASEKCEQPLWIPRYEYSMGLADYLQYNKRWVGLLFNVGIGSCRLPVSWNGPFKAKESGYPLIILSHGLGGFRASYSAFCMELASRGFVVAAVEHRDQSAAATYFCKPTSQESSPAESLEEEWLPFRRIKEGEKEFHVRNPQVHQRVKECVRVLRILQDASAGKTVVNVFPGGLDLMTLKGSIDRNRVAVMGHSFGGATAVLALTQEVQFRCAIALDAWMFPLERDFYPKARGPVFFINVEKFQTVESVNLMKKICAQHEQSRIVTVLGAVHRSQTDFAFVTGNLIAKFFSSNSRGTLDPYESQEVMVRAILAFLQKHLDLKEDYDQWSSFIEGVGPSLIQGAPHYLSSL
Procedure, shortened: as §1

Row | SMILES | inhibition (ABHD11; at 1 µM) | inhibition (ABHD11; inhibition, at 0.02 µM) | inhibition (ABHD11; inhibition, at 0.2 µM) | inhibition (APEH; at 1 µM) | inhibition (APEH; inhibition, at 0.02 µM) | inhibition (APEH; inhibition, at 0.2 µM) | inhibition (ESD; at 1 µM) | inhibition (ESD; inhibition, at 0.02 µM) | inhibition (ESD; inhibition, at 0.2 µM) | inhibition (LYPLA1; at 1 µM) | inhibition (LYPLA1; inhibition, at 0.02 µM) | inhibition (LYPLA1; inhibition, at 0.2 µM) | inhibition ([1]; PAFAH2, at 1 µM) | inhibition ([1]; PAFAH2, inhibition, at 0.02 µM) | inhibition ([1]; PAFAH2, inhibition, at 0.2 µM)
1 | O=C(N1CCCC1)n1ncc(-c2ccccc2)n1 | 100% | 0% | 100% | 100% | 0% | 100% | 0% (inactive) | 0% | 0% | 0% (inactive) | 0% | 0% | 100% | 75% | 100%
2 | O=C(N1CCOCC1)n1ncc(-c2ccccc2)n1 | 100% | 50% | 100% | 50% (inactive) | 0% | 25% | 0% (inactive) | 0% | 0% | 0% (inactive) | 0% | 0% | 75% | 25% | 50%
3 | COc1ccc2cc(-c3cnn(C(=O)N4CCCC4)n3)ccc2c1 | 0% (inactive) | 0% | 0% | 100% (inactive) | 0% | 25% | 0% (inactive) | 0% | 0% | 0% (inactive) | 0% | 0% | 100% | 0% | 100%
4 | O=C(N1CCOCC1)n1ncc(-c2cc(F)cc(F)c2)n1 | 100% | 50% | 100% | 100% | 0% | 100% | 50% (inactive) | 0% | 25% | 0% (inactive) | 0% | 0% | 100% | 0% | 100%
5 | O=C(N(c1ccccc1)c1ccccc1)n1ccnn1 | 100% | 0% | 50% | 0% (inactive) | 0% | 0% | 0% (inactive) | 0% | 0% | 0% (inactive) | 0% | 0% | 0% (inactive) | 0% | 0%
6 | O=C(N1CCOCC1)n1ncc(C(O)(c2ccccc2)c2ccccc2)n1 | 100% | 25% | 100% | 0% (inactive) | 0% | 0% | 0% (inactive) | 0% | 0% | 0% (inactive) | 0% | 0% | 50% | 0% | 50%
7 | O=C(n1ccnn1)n1c2ccccc2c2ccccc21 | 0% (inactive) | 0% | 0% | 0% (inactive) | 0% | 0% | 0% (inactive) | 0% | 0% | 0% (inactive) | 0% | 0% | 0% (inactive) | 0% | 0%
8 | O=C(N1CCCC1)n1ncc(-c2ccc(-c3ccccc3)cc2)n1 | 0% (inactive) | 0% | 0% | 0% (inactive) | 0% | 0% | 0% (inactive) | 0% | 0% | 0% (inactive) | 0% | 0% | 100% | 100% | 100%
9 | O=C(N1CCCC1)n1ncc(-c2ccc(OC(F)(F)F)cc2)n1 | 50% | 0% | 50% | 100% | 0% | 100% | 0% (inactive) | 0% | 0% | 0% (inactive) | 0% | 0% | 100% | 25% | 100%
10 | O=C(N1CCCC1)n1ncc(C(O)(c2ccccc2)c2ccccc2)n1 | 100% | 0% | 100% | 100% | 0% | 100% | 0% (inactive) | 0% | 0% | 0% (inactive) | 0% | 0% | 100% | 0% | 100%
11 | O=C(N1CCOCC1)n1ncc(-c2ccc(OC(F)(F)F)cc2)n1 | 100% | 25% | 100% | 0% (inactive) | 0% | 0% | 0% (inactive) | 0% | 0% | 0% (inactive) | 0% | 0% | 50% | 0% | 50%

Second part, the compound after the results:

Row | inhibition (ABHD11; at 1 µM) | inhibition (ABHD11; inhibition, at 0.02 µM) | inhibition (ABHD11; inhibition, at 0.2 µM) | inhibition (APEH; at 1 µM) | inhibition (APEH; inhibition, at 0.02 µM) | inhibition (APEH; inhibition, at 0.2 µM) | inhibition (ESD; at 1 µM) | inhibition (ESD; inhibition, at 0.02 µM) | inhibition (ESD; inhibition, at 0.2 µM) | inhibition (LYPLA1; at 1 µM) | inhibition (LYPLA1; inhibition, at 0.02 µM) | inhibition (LYPLA1; inhibition, at 0.2 µM) | inhibition ([1]; PAFAH2, at 1 µM) | inhibition ([1]; PAFAH2, inhibition, at 0.02 µM) | inhibition ([1]; PAFAH2, inhibition, at 0.2 µM) | SMILES
12 | 100% (inactive) | 0% | 0% | 100% (inactive) | 0% | 0% | 0% (inactive) | 0% | 0% | 100% (inactive) | 0% | 0% | 100% (inactive) | 0% | 0% | O=C(N1CCCC1)n1ccnn1
13 | 100% (inactive) | 0% | 0% | 0% (inactive) | 0% | 0% | 0% (inactive) | 0% | 0% | 0% (inactive) | 0% | 0% | 0% (inactive) | 0% | 0% | C=CCN(CC=C)C(=O)n1ccnn1
14 | 0% (inactive) | 0% | 0% | 0% (inactive) | 0% | 0% | 0% (inactive) | 0% | 0% | 0% (inactive) | 0% | 0% | 0% (inactive) | 0% | 0% | CN(C)C(=O)n1ccnn1
15 | 100% | 0% | 50% | 0% (inactive) | 0% | 0% | 0% (inactive) | 0% | 0% | 0% (inactive) | 0% | 0% | 100% (inactive) | 0% | 0% | O=C(N1CCOCC1)n1ccnn1
16 | 50% (inactive) | 0% | 0% | 0% (inactive) | 0% | 0% | 0% (inactive) | 0% | 0% | 0% (inactive) | 0% | 0% | 50% (inactive) | 0% | 0% | O=C(N1CCCCC1)n1ccnn1
17 | 100% (inactive) | 0% | 0% | 0% (inactive) | 0% | 0% | 0% (inactive) | 0% | 0% | 0% (inactive) | 0% | 0% | 0% (inactive) | 0% | 0% | CN(C(=O)n1ccnn1)c1ccccc1
18 | 0% (inactive) | 0% | 0% | 0% (inactive) | 0% | 0% | 0% (inactive) | 0% | 0% | 0% (inactive) | 0% | 0% | 0% (inactive) | 0% | 0% | CCN(CC)C(=O)n1ccnn1
19 | 50% (inactive) | 0% | 0% | 0% (inactive) | 0% | 0% | 0% (inactive) | 0% | 0% | 0% (inactive) | 0% | 0% | 0% (inactive) | 0% | 0% | CN1CCN(C(=O)n2ccnn2)CC1
